Columns and labels:
YAP = YAP activation in BMDMs; format: cell-based, mice; conditions: E. coli 12 h, n = 4 per group
How it was run: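 Bone marrow cells from Fpn^flox/flox or Fpn^LysM/LysM mice were erythrocyte-lysed and grown in DMEM/10% FBS with 10 ng/mL GM-CSF. Nonadherent cells were replated after 24 h and cultured 7 days, with medium changed every 3 days. Cells were infected with E. coli (12 h) with DFO (100 μM, 12 h). Lysates were blotted for P-YAP and YAP (1:1000 each) with a β-actin control (1:5000); n = 4.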

Areg = Areg protein in BMDMs; format: cell-based, mice; conditions: n = 4 per group
How it was run: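 BMDMs: bone marrow cells from mouse hind legs, erythrocytes lysed, grown in DMEM with 10% FBS and 10 ng/mL GM-CSF at 37°C and 5% CO2. Non-adherent cells replated after 24 h and cultured 7 days, medium changed every 3 days. Cells were infected with E. coli and harvested at 12 h. Iron-loading agent 100 μM for 20 h or iron chelator 100 μM for 12 h. Lysis in RIPA, BCA protein assay, 20 or 40 μg on 12% SDS-PAGE, PVDF. Anti-Areg 1:1000 with β-actin loading control (1:5000), HRP secondaries 1:5000, ECL detection. Supernatant Areg by ELISA. n = 4 per group.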

[1] = cited from earlier work

CC(=O)N(O)CCCCCNC(=O)CCC(=O)N(O)CCCCCNC(=O)CCC(=O)N(O)CCCCCN [DFO, desferrioxamine]
YAP activity, Fpn^LysM/LysM BMDMs, DFO (YAP; Fpn^LysM/LysM BMDMs, DFO 100 μM, 12 h): decreased YAP activity
YAP activity, Fpn^flox/flox BMDMs, DFO (YAP; Fpn^flox/flox BMDMs, DFO 100 μM, 12 h): decreased YAP activity
protein levels of Areg, Fpn^LysM/LysM BMDMs, DFO (Areg; Fpn^LysM/LysM BMDMs, E. coli 12 h, DFO 100 μM, 12 h): decreased YAP activity and the protein levels of Areg
protein levels of Areg, Fpn^flox/flox BMDMs, DFO (Areg; Fpn^flox/flox BMDMs, E. coli 12 h, DFO 100 μM, 12 h): decreased YAP activity and the protein levels of Areg

CC[C@H](C)[C@@H]1NC(=O)[C@@H](NC(=O)[C@@H](NC(=O)[C@@H]2CCCN2C(=O)[C@H](Cc2ccccc2)NC(=O)[C@H](Cc2c[nH]cn2)NC(=O)[C@@H](NC(=O)[C@@H](N)CC(=O)O)[C@@H](C)O)[C@@H](C)CC)CSSC[C@@H](C(=O)N[C@@H](CCCCN)C(=O)N[C@H](C(=O)O)[C@@H](C)O)NC(=O)[C@@H]2CSSC[C@@H]3NC(=O)[C@@H]4CSSC[C@H](NC(=O)[C@H](Cc5ccccc5)NC1=O)C(=O)N[C@@H](CSSC[C@H](NC(=O)[C@H](CCCCN)NC(=O)[C@H](CO)NC(=O)[C@H](CCCNC(=N)N)NC(=O)[C@H](Cc1c[nH]cn1)NC3=O)C(=O)NCC(=O)N[C@@H](CCSC)C(=O)N2)C(=O)NCC(=O)N4 [Hepcidin]
prevention of bacterial dissemination ([1]; by limiting extracellular iron availability): prevent bacterial dissemination by limiting extracellular iron availability
pharmacokinetics [1]: poor pharmacokinetics

ferric ammonium citrate
activation of YAP signaling, Fpn^flox/flox BMDMs, FAC (YAP; Fpn^flox/flox BMDMs, FAC 100 μM, 20 h): significantly facilitated the activation of YAP signaling
production and secretion of Areg, Fpn^flox/flox BMDMs, FAC (Areg; Fpn^flox/flox BMDMs, E. coli 12 h, FAC 100 μM, 20 h): promoted the production and secretion of Areg

verteporfin
protein levels of macrophage-derived Areg (YAP inhibition) (Areg; BMDMs and supernatant, 12 h after E. coli infection): dramatically downregulated the protein levels of macrophage-derived Areg

Reference: paper PMC9768356 (iScience, 2022)
